Bioassay records as filed in PubChem.
KDM4C inh: KDM4C (human) demethylase inhibition. inhibition, % at 12.5 µM. GST-KDM4C 2-372, H3K9me3 peptide, LANCE TR-FRET. hit rate 0.15% among 96,000. Q9H3R0;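 active = mean replicate inhibition above about 25%, with at least 55% of replicates also reaching it, limit read from the data, passing the limit was not always enough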
Target sequence (Q9H3R0 2-372 limits assumed): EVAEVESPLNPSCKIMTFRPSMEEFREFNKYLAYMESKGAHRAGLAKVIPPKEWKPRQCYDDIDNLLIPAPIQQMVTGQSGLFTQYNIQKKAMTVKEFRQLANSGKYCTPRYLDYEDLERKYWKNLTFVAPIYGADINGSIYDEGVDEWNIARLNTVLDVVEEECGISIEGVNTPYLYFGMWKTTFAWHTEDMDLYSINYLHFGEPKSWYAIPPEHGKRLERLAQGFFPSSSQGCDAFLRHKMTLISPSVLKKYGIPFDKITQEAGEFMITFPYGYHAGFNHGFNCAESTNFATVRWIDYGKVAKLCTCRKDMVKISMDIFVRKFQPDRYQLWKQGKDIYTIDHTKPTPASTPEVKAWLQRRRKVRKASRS
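Material: GST-tagged GASC-1 (JMJD2C) catalytic fragment, aa 2-372. Input: enzyme final amount 10 nM. Medium: HEPES buffer, pH 7.5, plus ascorbate. Reagent: H3K9me3 peptide substrate, Fe(II), 2-oxoglutarate. Doses: single dose. Times: reaction 30 min RT, detection step 1 h RT. Measured by: LANCE TR-FRET. Evaluation: Fall in 671/618 emission ratio as inhibition.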
IDH1 R132H inh: IDH1 R132H (human) inhibition. IDH1 R132H reductase, diaphorase/resazurin fluorescence, 60 min. inhibition, % at 10 µM. hit rate 0.18% among 70,000. AID 624101; in the data active = inhibition above about 34%
T cruzi growth: T. cruzi proliferation inhibition. T. cruzi beta-gal in NIH3T3, GalScreen luminescence, 90 h. inhibition, % at 8.34 µM. hit rate 5.9% among 77,000;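 active = mean inhibition above about 93%, with at least 55% of replicates each passing it, limit read from the data, passing the limit was not always enough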
Pf Dd2 growth: P. falciparum Dd2 growth inhibition; AID 1159554; hit rate 2.3% among 94,000; activity change, % at 10 µM; SYBR Green, 72 h; hits give low values; in the data active = activity change below about -80%
A number is an active result; n = inactive; u = inconclusive; x = not tested or not shown; ! = not active in a repeat. Most compounds without a hit are left out; they make up all but 5.9% or so of the library.

SMILES	KDM4C inh	IDH1 R132H inh	T cruzi growth	Pf Dd2 growth
COc1ccc(NC(=O)Nc2ccc3c(c2)CC(=O)N([C@@H](C)CO)C[C@H](C)[C@@H](CN(C)Cc2ccc(C(=O)Nc4ccccc4N)cc2)O3)cc1	n	x	x	-88.0
C[C@H](CO)N1C[C@H](C)[C@@H](CN(C)C(=O)Nc2cccc3ccccc23)OCCCC[C@H](C)Oc2ccc(NS(=O)(=O)c3ccc(Cl)cc3)cc2C1=O	n	x	n	n
COc1ccc2c3c([nH]c2c1)[C@H](CO)N(C(=O)CN(C)C)CC31CN(Cc2ccncc2)C1	n	x	x	n
CCC(=O)N1CC2(CN(C(=O)Nc3ccc(F)cc3)C2)c2c([nH]c3cc(OC)ccc23)[C@H]1CO	n	x	x	n
O=C1C(=O)N(Cc2cccnc2)C(c2ccccn2)C1C(=O)c1cccs1 (stereo not given)	x	n	x	x
COc1ccc2c3c(n(C)c2c1)[C@@H](CO)N(C(=O)c1ccc(F)cc1)CC31CCN(C(=O)c2ccc(F)cc2)CC1	n	x	x	-86
COc1ccccc1S(=O)(=O)N(C)C[C@@H]1OCc2ccccc2-c2c(n(C)c3ccccc23)C(=O)N([C@@H](C)CO)C[C@@H]1C	n	n	n	-92.6
C[C@H]1CN([C@@H](C)CO)S(=O)(=O)c2ccc(C#Cc3ccccc3)cc2O[C@H]1CN(C)C(=O)Cc1ccccn1	n	n	n	-86
Cc1noc(C)c1S(=O)(=O)N(C)C[C@H]1OCCCC[C@@H](C)Oc2ccc(NC(=O)Nc3ccc4c(c3)OCO4)cc2C(=O)N([C@@H](C)CO)C[C@@H]1C	n	n	n	-86
Cc1cc(C)nc(SCC(=O)Nc2cc([N+](=O)[O-])ccc2C)n1	x	n	x	x
CCC(=O)N1CC2(CCN(C(=O)Nc3ccc(F)cc3)CC2)c2c([nH]c3cc(OC)ccc23)[C@H]1CO	n	x	x	-84
CC(C)c1ccccc1OCC(=O)Nc1sc2c(c1C(N)=O)CCCC2	x	n	x	x
CN(C)c1ccc2c(c1)[C@H]1C[C@H](CC(=O)N3CCCCC3)O[C@@H](CO)[C@H]1O2	30	x	x	n
COc1ccc(C#Cc2ccc([C@H]3[C@@H](CO)N4CCCCN(C(=O)Nc5cccc(F)c5)C[C@H]34)cc2)cc1	n	x	n	u
CCCc1cn(CC[C@H]2CC[C@H](NS(=O)(=O)c3ccc(-c4ccccc4)cc3)[C@@H](CO)O2)nn1	n	n	n	-89
O=C1c2ccccc2-c2nn(C(=O)Cc3ccccc3)c3cccc1c23	x	n	x	x
C[C@@H]1CN([C@@H](C)CO)C(=O)c2cccc(NC(=O)c3ccc(-c4nccs4)cc3)c2O[C@H]1CN(C)C(=O)Nc1ccc(F)cc1	n	n	n	n
O=C(Nc1ccc(Cl)cc1)N[C@H]1CC[C@@H](CCNC(=O)c2ccccc2F)O[C@H]1CO	x	n	n	n
COc1ccc(C#Cc2cnc3c(c2)C(=O)N([C@H](C)CO)C[C@H](C)[C@H](CN(C)S(=O)(=O)c2ccccc2)O3)cc1OC	n	n	n	n
CCCN(C)C[C@@H]1OCCCC[C@@H](C)Oc2ccc(NC(=O)c3ccccc3)cc2C(=O)N([C@H](C)CO)C[C@@H]1C	n	n	n	-83!
C[C@H]1CCCCO[C@@H](CN(C)C(=O)C2CCCCC2)[C@@H](C)CN([C@@H](C)CO)C(=O)c2cc(NC(=O)c3ccncc3)ccc2O1	n	n	n	-81
Cc1ccc(NC(=O)CSc2nc(C)cc(C(F)(F)F)n2)cc1	x	n	x	x
C[C@@H]1CN([C@@H](C)CO)C(=O)c2cc(NC(=O)Nc3ccccc3)ccc2O[C@@H](C)CCCCO[C@@H]1CN(C)C(=O)C1CCCCC1	n	n	n	-84
CCCC#Cc1ccc2c(c1)O[C@H](CN(C)C(=O)c1ccccc1F)[C@@H](C)CN([C@@H](C)CO)S2(=O)=O	n	n	n	n
C[C@@H]1CCCCO[C@@H](CN(C)S(=O)(=O)c2ccc(Cl)cc2)[C@@H](C)CN([C@H](C)CO)C(=O)c2cc(NS(=O)(=O)c3ccc(F)cc3)ccc2O1	n	x	n	n
SMILES	KDM4C inh	IDH1 R132H inh	T cruzi growth	Pf Dd2 growth
CCCc1cn(CC[C@@H]2CC[C@@H](NS(=O)(=O)c3ccc(-c4ccccc4)cc3)[C@H](CO)O2)nn1	n	n	n	-93
O=C(Nc1ccccc1)N1CCCCN2[C@H](CO)[C@H](c3ccc(C#Cc4cccnc4)cc3)[C@@H]2C1	n	x	n	-88.3
Cn1c(SCC(=O)Nc2ccc(Oc3ccccc3)cc2)nnc1-c1cccs1	x	n	x	x
COc1ccc2c3c([nH]c2c1)[C@@H](CO)N(C(=O)Nc1ccc(F)cc1)CC31CCN(S(=O)(=O)c2ccccc2)CC1	n	x	x	-84
CN(C)c1ccc2c(c1)[C@H]1C[C@@H](CC(=O)N3CCc4ccccc4C3)O[C@@H](CO)[C@H]1O2	n	n	n	n
Cc1cccc(N(CC(=O)Nc2ccc(I)cc2C)S(C)(=O)=O)c1	x	n	x	x
COc1ccc2c3c([nH]c2c1)[C@H](CO)N(C(=O)Nc1ccc(F)cc1)CC31CCN(C(=O)Cc2ccncc2)CC1	n	x	x	-84
CN(C)CC(=O)N1CCCCN2[C@H](CO)[C@@H](c3ccc(/C=C/c4ccccc4)cc3)[C@@H]2C1	n	x	n	n
C[C@@H]1CN([C@@H](C)CO)C(=O)Cc2cc(NC(=O)Cc3ccccc3)ccc2O[C@H]1CN(C)Cc1ccc(C(F)(F)F)cc1	n	n	n	n
COc1cccc(C#Cc2ccc3c(c2)[C@@H]2[C@@H](CCN2S(=O)(=O)c2ccccc2)[C@H](CO)N3)c1	n	x	x	n
CCCc1cn(CC[C@H]2CC[C@@H](NS(=O)(=O)c3ccc(-c4ccccc4)cc3)[C@H](CO)O2)nn1	n	n	n	-94
N#Cc1ccc(-c2ccc(C3[C@@H]4CN(C(=O)c5ccncc5)C[C@H]3N4)cc2)cc1 (stereo not given in full)	39!	x	x	n
C[C@H]1CN([C@@H](C)CO)S(=O)(=O)c2ccc(-c3cncnc3)cc2O[C@@H]1CN(C)C(=O)C1CCCCC1	35	x	x	n
O=C(Nc1ccc(Cl)cc1)N[C@H]1CC[C@H](CCNC(=O)c2ccccc2F)O[C@H]1CO	40	43	n	n
COc1ccccc1-c1ccc2c(c1)O[C@H](CN(C)Cc1ccc3c(c1)OCO3)[C@@H](C)CN([C@H](C)CO)S2(=O)=O	n	n	x	-83.7
COc1ccc(S(=O)(=O)Nc2ccc3c(c2)C(=O)N([C@H](C)CO)C[C@H](C)[C@@H](CN(C)C(=O)NC2CCCCC2)OCCCC[C@H](C)O3)cc1	n	x	n	n
Cc1ccccc1S(=O)(=O)N1CC(=O)N2[C@H](C1)[C@@H](c1ccc(C#Cc3ccccc3)cc1)[C@@H]2CO	n	x	x	-82
COc1ccc2c3c([nH]c2c1)[C@H](CO)N(Cc1ccncc1)CC31CCN(Cc2ccc(-c3ccccn3)cc2)CC1	n	x	x	-89.0
Cc1ccccc1S(=O)(=O)N(C)C[C@@H]1OCc2ccccc2-c2c(n(C)c3ccccc23)C(=O)N([C@@H](C)CO)C[C@H]1C	n	x	n	u
COc1ccc(NC(=O)C(C)Oc2ccccc2C)c([N+](=O)[O-])c1 (stereo not given)	x	n	x	x
COc1ccc2c3c([nH]c2c1)[C@@H](CO)N(C(=O)Nc1ccc(F)cc1)CC31CCN(C(=O)Cc2ccncc2)CC1	n	x	x	n
